# Source: ChEMBL document CHEMBL4689842, “EUbOPEN Chemogenomics Library wave 1” (2021)
# Where “and” joins values, the source holds several entries; their conditions need not be identical. Equal entries are not always repeated.
# System: U2OS
# Assay: Multiplex assay against U2OS
# Assay type: toxicity, cell-based
# Conditions: human
# In short: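 Per cents of healthy-nucleus cells form the tubulin, mitochondrial-mass and membrane-permeability phenotype values. Live cells were stained at seeding with Hoechst33342, BioTracker Green Microtubule Cytoskeleton Dye, MitoTracker Red and Annexin V Alexa Fluor 680. After compound addition they were imaged on a CQ1 microscope at 37°C and 5% CO2, and CellPathfinder machine-learning gating split them into Hoechst high-intensity objects or normal cells, normal cells into healthy, pyknosed or fragmented nuclei, and pyknosed cells into mitotic or apoptotic.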
# [1] = 12 h, 1 µM, compound concentration 1 uM, replicate 1
# [2] = 12 h, 1 µM, compound concentration 1 uM, replicate 2
# [3] = 12 h, 10 µM, compound concentration 10 uM, replicate 1
# [4] = 12 h, 10 µM, compound concentration 10 uM, replicate 2
# [5] = 24 h, 1 µM, compound concentration 1 uM, replicate 1
# [6] = 24 h, 1 µM, compound concentration 1 uM, replicate 2
# [7] = 24 h, 10 µM, compound concentration 10 uM, replicate 1
# [8] = 24 h, 10 µM, compound concentration 10 uM, replicate 2
# [9] = 48 h, 1 µM, compound concentration 1 uM, replicate 1
# [10] = 48 h, 1 µM, compound concentration 1 uM, replicate 2
# [11] = 48 h, 10 µM, compound concentration 10 uM, replicate 1
# [12] = 48 h, 10 µM, compound concentration 10 uM, replicate 2
structure (smiles),measurement,setting,value
Nc1c(C(=O)NCc2ccc(C(=O)NCCCC3CCCCC3)cc2)cnn1-c1ccccc1 [SR-318],Population Apoptotic (%),[1],42% and 23% and 30%
same,Population Fragmented Nuclei (%),[1],5% and 10% and 6%
same,Population Healthy Nuclei (%),[1],85% and 78% and 81%
same,Population Hoechst High Intensity Objects (%),[1],3%
same,Population Membrane Permeable-Phenotype (%),[1],4% and 3%
same,Population Mitochondria Different-Phenotype (%),[1],9% and 6%
same,Population Mitotic Cells (%),[1],57% and 76% and 69%
same,Population Normal (%),[1],96%
same,Population Pyknosed Nuclei (%),[1],9% and 10% and 12%
same,Population Tubulin-Different-Phenotype (%),[1],52% and 44%
same,Total Cell Count,[1],171 and 322 and 200
same,Population Fragmented Nuclei (%),[2],9% and 3%
same,Population Healthy Nuclei (%),[2],83% and 75% and 91%
same,Population Membrane Permeable-Phenotype (%),[2],6% and 5%
same,Population Mitochondria Different-Phenotype (%),[2],8%
same,Population Mitotic Cells (%),[2],50% and 87% and 100%
same,Population Normal (%),[2],95% and 73%
same,Population Tubulin-Different-Phenotype (%),[2],19% and 25% and 11%
same,Total Cell Count,[2],63 and 91 and 118
same,Population Apoptotic (%),[3],61% and 58% and 42%
same,Population Fragmented Nuclei (%),[3],6% and 14% and 11%
same,Population Healthy Nuclei (%),[3],74% and 65% and 67%
same,Population Hoechst High Intensity Objects (%),[3],2% and 8% and 5%
same,Population Membrane Permeable-Phenotype (%),[3],8% and 5% and 2%
same,Population Mitochondria Different-Phenotype (%),[3],57% and 50% and 60%
same,Population Mitotic Cells (%),[3],38% and 41% and 57%
same,Population Normal (%),[3],97% and 91% and 94%
same,Population Pyknosed Nuclei (%),[3],18% and 20% and 21%
same,Population Tubulin-Different-Phenotype (%),[3],39% and 47% and 40%
same,Total Cell Count,[3],186 and 329 and 402
same,Population Apoptotic (%),[4],45% and 22% and 33%
same,Population Fragmented Nuclei (%),[4],17% and 15% and 12%
same,Population Healthy Nuclei (%),[4],69% and 58% and 72%
same,Population Hoechst High Intensity Objects (%),[4],7% and 1% and 10%
same,Population Membrane Permeable-Phenotype (%),[4],10% and 7% and 3%
same,Population Mitochondria Different-Phenotype (%),[4],55% and 51%
same,Population Mitotic Cells (%),[4],54% and 77% and 66%
same,Population Normal (%),[4],92% and 98% and 89%
same,Population Pyknosed Nuclei (%),[4],13% and 25% and 15%
same,Population Tubulin-Different-Phenotype (%),[4],50% and 56% and 67%
same,Total Cell Count,[4],71 and 90 and 91
same,Population Apoptotic (%),[5],35% and 34% and 21%
same,Population Fragmented Nuclei (%),[5],5% and 8%
same,Population Healthy Nuclei (%),[5],85%
same,Population Hoechst High Intensity Objects (%),[5],0% and 3%
same,Population Membrane Permeable-Phenotype (%),[5],1% and 4% and 2%
same,Population Mitochondria Different-Phenotype (%),[5],5% and 6% and 8%
same,Population Mitotic Cells (%),[5],64% and 65% and 78%
same,Population Normal (%),[5],99% and 96%
same,Population Pyknosed Nuclei (%),[5],9% and 10%
same,Population Tubulin-Different-Phenotype (%),[5],59% and 20% and 47%
same,Total Cell Count,[5],185 and 423 and 237
same,Population Apoptotic (%),[6],25%
same,Population Fragmented Nuclei (%),[6],6% and 3% and 4%
same,Population Healthy Nuclei (%),[6],80% and 84% and 75%
same,Population Membrane Permeable-Phenotype (%),[6],8% and 5%
same,Population Mitochondria Different-Phenotype (%),[6],13% and 12% and 7%
same,Population Mitotic Cells (%),[6],75%
same,Population Normal (%),[6],94% and 97% and 77%
same,Population Pyknosed Nuclei (%),[6],13% and 11% and 19%
same,Population Tubulin-Different-Phenotype (%),[6],22% and 14% and 23%
same,Total Cell Count,[6],67 and 130 and 97
same,Population Apoptotic (%),[7],55% and 58% and 61%
same,Population Fragmented Nuclei (%),[7],12% and 5%
same,Population Healthy Nuclei (%),[7],67% and 74% and 61%
same,Population Hoechst High Intensity Objects (%),[7],8% and 4%
same,Population Membrane Permeable-Phenotype (%),[7],4% and 2% and 0%
same,Population Mitochondria Different-Phenotype (%),[7],55% and 53% and 63%
same,Population Mitotic Cells (%),[7],44% and 41% and 38%
same,Population Normal (%),[7],91% and 95%
same,Population Pyknosed Nuclei (%),[7],19%
same,Population Tubulin-Different-Phenotype (%),[7],36% and 24%
same,Total Cell Count,[7],409 and 192 and 426
same,Population Apoptotic (%),[8],28% and 44% and 46%
same,Population Fragmented Nuclei (%),[8],13% and 17% and 14%
same,Population Healthy Nuclei (%),[8],65% and 62% and 66%
same,Population Hoechst High Intensity Objects (%),[8],1% and 7%
same,Population Membrane Permeable-Phenotype (%),[8],9% and 7% and 3%
same,Population Mitochondria Different-Phenotype (%),[8],58% and 57% and 66%
same,Population Mitotic Cells (%),[8],71% and 55% and 53%
same,Population Normal (%),[8],98% and 92%
same,Population Pyknosed Nuclei (%),[8],21% and 20% and 18%
same,Population Tubulin-Different-Phenotype (%),[8],41% and 30% and 61%
same,Total Cell Count,[8],104 and 67 and 97
same,Population Apoptotic (%),[9],44% and 47% and 55%
same,Population Fragmented Nuclei (%),[9],3% and 8%
same,Population Healthy Nuclei (%),[9],87% and 83%
same,Population Hoechst High Intensity Objects (%),[9],0% and 2%
same,Population Membrane Permeable-Phenotype (%),[9],2% and 1%
same,Population Mitochondria Different-Phenotype (%),[9],5% and 8% and 7%
same,Population Mitotic Cells (%),[9],55% and 52% and 44%
same,Population Normal (%),[9],99% and 97%
same,Population Pyknosed Nuclei (%),[9],8% and 9% and 7%
same,Population Tubulin-Different-Phenotype (%),[9],69% and 56% and 24%
same,Total Cell Count,[9],247 and 369 and 658
same,Population Apoptotic (%),[10],28% and 40% and 26%
same,Population Fragmented Nuclei (%),[10],7% and 5% and 2%
same,Population Healthy Nuclei (%),[10],86% and 84%
same,Population Membrane Permeable-Phenotype (%),[10],10% and 9% and 3%
same,Population Mitochondria Different-Phenotype (%),[10],14% and 9%
same,Population Mitotic Cells (%),[10],71% and 60% and 73%
same,Population Normal (%),[10],95% and 98% and 83%
same,Population Pyknosed Nuclei (%),[10],5% and 6% and 13%
same,Population Tubulin-Different-Phenotype (%),[10],28% and 20% and 25%
same,Total Cell Count,[10],93 and 175 and 144
same,Population Apoptotic (%),[11],70% and 73% and 60%
same,Population Fragmented Nuclei (%),[11],7%
same,Population Healthy Nuclei (%),[11],76% and 61%
same,Population Hoechst High Intensity Objects (%),[11],2% and 4%
same,Population Membrane Permeable-Phenotype (%),[11],2% and 0%
same,Population Mitochondria Different-Phenotype (%),[11],35% and 32% and 47%
same,Population Mitotic Cells (%),[11],29% and 26% and 40%
same,Population Normal (%),[11],97% and 95%
same,Population Pyknosed Nuclei (%),[11],16% and 23% and 22%
same,Population Tubulin-Different-Phenotype (%),[11],17% and 9% and 25%
same,Total Cell Count,[11],234 and 596 and 634
same,Population Apoptotic (%),[12],35% and 38% and 33%
same,Population Fragmented Nuclei (%),[12],15% and 14% and 12%
same,Population Healthy Nuclei (%),[12],68% and 60%
same,Population Hoechst High Intensity Objects (%),[12],7% and 3%
same,Population Membrane Permeable-Phenotype (%),[12],6% and 18% and 17%
same,Population Mitochondria Different-Phenotype (%),[12],52% and 40% and 44%
same,Population Mitotic Cells (%),[12],64% and 61% and 66%
same,Population Normal (%),[12],92% and 96%
same,Population Pyknosed Nuclei (%),[12],15% and 17% and 28%
same,Population Tubulin-Different-Phenotype (%),[12],32% and 26% and 31%
same,Total Cell Count,[12],113 and 78 and 158
